This passage reports kcat/Km results from ChEMBL document CHEMBL1143161, “Non-charged thiamine analogs as inhibitors of enzyme transketolase” (Bioorg Med Chem Lett, 2008).

The test system of data set [1] is Cc1c(Cc2cnc(C(F)(F)F)nc2N)csc1CCO. Briefly: (§1) Ratio of kcat to Km for thiamine […]. Summed up: (§2)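 Enzymatic TPPK assay with kcat/Km derived, run in triplicate. The value is the average, with data within 2-fold of the mean.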
Another data set relates to Cc1c(Cc2cncnc2N)csc1CCO. The description is as §1. Summed up: as §2
In data set [2] the test system is Cc1c(Cc2cnc(C(C)C)nc2N)csc1CCO. The data set is described as §1. The method in brief:
as §2

The subject of data set [3] is CC(=O)Nc1ncc(Cc2csc(CCO)c2C)c(N)n1. Described as §1. The method in brief: as §2
Data set [4] has as its system Cc1ncc(C[n+]2csc(CCO)c2C)c(N)n1. Described as §1. Summed up:
as §2

Data set [5] relates to Cc1ncc(Cc2c(C)c(CCO)nn2C)c(N)n1. The description is as §1. Summed up: as §2
The subject of data set [6] is Cc1ncc(Cc2csc(CCO)c2C)c(N)n1. The description is as §1. Summed up: as §2
For data set [7], the system named is Cc1ncc(Cn2c(C)c(CCO)sc2=O)c(N)n1. The description is as §1. The method in brief: as §2
Data set [8] relates to Cc1c(Cc2cnc(-c3ccccc3)nc2N)csc1CCO. Described as §1. The method in brief:
as §2

In data set [9] the test system is Cc1c(Cc2cnc(C3CC3)nc2N)csc1CCO. Described as §1. Summed up:
as §2

Usually kcat/Km stands for the turnover number divided by the Michaelis constant. For the substance “Thiamine pyrophosphokinase 1 (Homo sapiens), Q9H3S4”, the kcat/Km is 8.5 10^-4/nM/s in data set [1]; 1.2 10^-5/nM/s in the data set with Cc1c(Cc2cncnc2N)csc1CCO; 2.4 10^-5/nM/s in [2]; 1.1 10^-6/nM/s in data set [3]; 1.2 10^-5/nM/s in data set [4]; 1.9 10^-5/nM/s in [5]. For the same substance, the kcat/Km in data set [6] is 3.4 10^-5/nM/s; in data set [7] it was 1 10^-5/nM/s; in [8], 1 10^-6/nM/s; in data set [9], 2.7 10^-5/nM/s.
